Screening results: PubChem, several laboratories
NR2E3 ag-1 = agonists of human NR2E3 nuclear receptor; Q9Y5X4; CHO-S Gal4-NCOR/VP16-NR2E3 two-hybrid, luciferase; inhibition of corepressor binding, % at 3.98 µM; 0.35% of 360,000 active; AID 602229;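 active = inhibition above the mean of all tested compounds plus 3 SD, cut at about 70% in these data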;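 note: 0% = DMSO with NR2E3 transfected cells and 100% = cells lacking NR2E3 construct; higher means lower luciferase signal from less NR2E3 corepressor binding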
Target sequence (Q9Y5X4 whole entry, looked up, the tested form may be a part): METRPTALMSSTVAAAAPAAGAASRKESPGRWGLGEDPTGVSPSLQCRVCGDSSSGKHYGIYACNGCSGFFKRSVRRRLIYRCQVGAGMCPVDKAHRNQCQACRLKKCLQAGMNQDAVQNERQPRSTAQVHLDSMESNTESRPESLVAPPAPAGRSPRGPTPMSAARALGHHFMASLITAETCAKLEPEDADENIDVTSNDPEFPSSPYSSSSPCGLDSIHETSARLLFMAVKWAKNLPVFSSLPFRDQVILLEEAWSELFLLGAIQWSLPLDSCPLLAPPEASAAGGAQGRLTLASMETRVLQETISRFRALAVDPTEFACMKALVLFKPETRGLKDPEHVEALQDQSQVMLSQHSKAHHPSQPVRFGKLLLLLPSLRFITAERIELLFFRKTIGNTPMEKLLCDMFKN
rCAG binder = molecules binding r(CAG) RNA repeats | r(CAG) RNA repeat, TO-PRO-1 dye displacement fluorescence | inhibition, % at 3 µM | 1.3% of 370,000 active | AID 651821;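 active = inhibition above the plate cutoff, the mean of all test compounds on that plate plus 3 SD, cut at about 35% in these data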;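 note: 0% = DMSO alone and 100% = 100 µM mitoxantrone as full dye displacement; higher means more dye released from RNA so lower well fluorescence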
PG9 Ab binder = binds the HIV-1 gp120 antibody PG9; TR-FRET gp120-PG9 antibody binding; inhibition, % at 6.7 µM; 0.43% of 360,000 active; AID 624416; in the data active = inhibition above about 8.5%
NR2E3 ag-2 = agonists of human nuclear receptor NR2E3; inhibition of corepressor binding, % at 4.78 µM; GST-NR2E3/biotin-RetCOR TR-FRET, 1536-well; 0.12% of 320,000 active;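 active = percent inhibition above the cutoff of mean plus 3 SD of all tested compounds, set per screening campaign, cut at about 20% in these data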;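 note: 0% = DMSO wells and 100% = biotin wells as full block of FRET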
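Material – GST-tagged NR2E3 plus biotinylated RetCOR corepressor · Quantity – NR2E3 fusion 1.35 nM · Times – 5 h incubation at 4 °C · Medium – pH 7.5 Tris-based buffer · Technique – TR-FRET, Eu(K)-anti-GST donor, streptavidin-D2 acceptor, ex 340, em 617/671 nm · Benchmarks – high control biotin, low control 0.6% DMSO · Format – 1536-well plates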
NR1D1 modulator = modulates human Rev-erb alpha binding to DNA | AID 1259318 | Rev-erbα–FITC-DNA binding, fluorescence polarization, 90 min | activity, % at 10 µM | 0.79% of 370,000 active | P20393;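 active = activity above about 14%, limit read from the data; passing the limit was not always enough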;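 note: 0% = DMSO wells with 35 nM protein and 100% = DMSO wells with 750 nM protein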
NR2E3 ag confirm = confirmation of human NR2E3 agonists | shares compounds with NR2E3 ag-1 | CHO-S mammalian two-hybrid NR2E3-NCOR, luciferase luminescence | inhibition, % at 3.98 µM | 51% of 2,300 active;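 active = average inhibition above a cutoff equal to the mean inhibition of all tested compounds plus one SD, cut at about 70% in these data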;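 note: 0% = DMSO in NR2E3 cells and 100% = DMSO in cells lacking NR2E3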
GAL4-VP16 luc = counter-screen for NR2E3 agonists: GAL4-VP16 reporter inhibitors. shares compounds with NR2E3 ag-1. CHO-S GAL4-VP16 luciferase reporter, luminescence. inhibition, % at 3.98 µM. 29% of 2,300 active. AID 624379;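 active = mean inhibition above a cutoff equal to the average over all tested compounds plus one standard deviation, cut at about 70% in these data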;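 note: luciferase from a UAS reporter driven by GAL4-VP16 transactivation; 0% = DMSO with VP16-transfected cells and 100% = DMSO with cells lacking VP16; higher means less reporter light so more repression of VP16 activity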
Numbers without * were called inactive; / = no result shown. Shown are actives, neighbours in structure and some others; about 2.6% of the full set was active somewhere.

SMILES	NR2E3 ag-1	rCAG binder	PG9 Ab binder	NR2E3 ag-2	NR1D1 modulator	NR2E3 ag confirm	GAL4-VP16 luc
COc1cccc(Cn2nnc(C(=O)Nc3cc(C)ccc3OC)c2N)c1	56	/	/	2	/	58	11
CC1CCCCC1NC(=O)C1CCC(CNS(=O)(=O)c2ccc3c(c2)C(C)(C)C(=O)N3C)CC1 (stereo not given)	0	0	0	/	-2	/	/
CC1Sc2ccc(S(=O)(=O)N(C)Cc3ccccc3)cc2NC1=O (stereo not given)	-14	-2	0	2	0	/	/
CCOC(=O)N1CCC(NC(=O)CSCc2nc(-c3ccc(OCC)cc3)oc2C)CC1	60	-10	-2	-3	-7	43	33
O=C(CCN1C(=O)/C(=C/c2ccc(F)cc2)SC1=S)Nc1cccnc1	-14	3	2	1	2	/	/
C[C@H]1OC(n2cc(F)c(=O)[nH]c2=O)[C@H](O)[C@@H]1O (stereo not given in full)	/	/	/	/	-3	/	/
CC(N)c1csc(Nc2nccc(C(F)(F)F)n2)n1 (stereo not given)	22	13	1	/	-2	/	/
CC1CCN(c2ccc(S(=O)(=O)N3CCC(C)CC3)cc2N)CC1	100*	-1	0	-1	-11	87*	72*
S=c1[nH]nc(-c2cc(-c3ccsc3)n[nH]2)n1-c1cccc2ccccc12	49	20	2	2	-3	18	-17
Cc1ccc(S(=O)(=O)NCCc2ccncc2)cc1	5	1	-1	-2	-1	/	/
O=C(c1cc2c(c(-c3cccc(-c4ccc(F)cc4)c3)n1)[C@H](CCO)N(C(=O)c1ccc3c(c1)OCO3)C2)N1CCOCC1	-17	6	-1	/	-2	/	/
CC1CCC(NS(=O)(=O)c2ccc(N3CCCC3=O)cc2)CC1 (stereo not given)	53	-4	-1	1	1	31	32
CSC(=Nc1ccccc1)N=C(SCc1ccccc1)N(C)C	86*	-1	2	/	-1	87*	53
OC(Cc1ccnc2ccccc12)C(Cl)(Cl)Cl (stereo not given)	69	1	0	/	12	59	60
CCn1c(=O)c(C(=O)Nc2nc3ccccc3[nH]2)c(O)c2ccccc21	57	9	0	2	-8	14	44
CC(C)C[C@H]1COc2cc(NCCCN3CCOCC3)ccc2S(=O)(=O)N1	/	2	-2	/	-3	/	/
CCc1ccc(NC(=S)N(CCCN2CCOCC2)Cc2ccco2)cc1	66	-6	-2	-2	-3	-7	-11
O=C(O)CCCC(=O)OCc1c(-c2ccccc2)ncc2ccccc12	-41	2	0	2	3	/	/
Cc1nc2ccc(S(=O)(=O)Nc3cccc(-c4nc5cccnc5s4)c3C)cc2s1	98*	23	1	2	2	95*	86*
Cc1ccc2nc(-c3ccccn3)c(NC3CCCC3)n2c1	60	-2	-2	1	-2	-34	-79
COc1cc(/C=C2\COC/C(=C\c3cc(OC)c(OC)c(OC)c3)C2=O)cc(OC)c1OC	86*	0	-2	/	-8	100*	82*
Cc1ccc(S(=O)(=O)N2CCN(c3ncnc4sccc34)CC2)cc1	103*	-5	1	0	1	94*	83*
CCCCNC(=O)Cn1nnc(-c2ccccc2)c1COc1ccc(C(C)=O)cc1	-4	0	1	/	1	/	/
Cc1ccc(Nc2c(-c3ccccn3)nc3cccc(C)n23)cc1	96*	-1	-2	1	6	97*	83*
COc1ccc(NS(=O)(=O)c2cccc(C(=O)O)c2)cc1	-7	2	0	4	-1	/	/
SMILES	NR2E3 ag-1	rCAG binder	PG9 Ab binder	NR2E3 ag-2	NR1D1 modulator	NR2E3 ag confirm	GAL4-VP16 luc
CCOC(=O)c1cnc(-n2nc(C)cc2C)nc1NNc1ncc(-c2ccccc2)cn1	/	/	/	6	/	/	/
CC(C)(C)CC(=O)Nc1ccc(-c2cn3cccnc3n2)cc1	-38	-1	1	1	-3	/	/
FC(F)(F)Oc1ccc(Cn2ccc3ccc(-c4ccc5ccn(Cc6ccc(OC(F)(F)F)cc6)c5c4)cc32)cc1	/	10	/	/	2	/	/
Cc1ccc(C2=NS(=O)(=O)N(C)C(C(=O)Nc3ccc4c(c3)OCO4)=C2)cc1	49	11	-2	4	4	33	42
O=C(NC(c1cccnc1)C(F)(F)F)c1cc(COc2ccc3c(c2)CCCC3)on1 (stereo not given)	96*	3	-2	0	-2	97*	79*
COc1ccc2oc(C(=O)NCc3cc(OC)c(OC)cc3OC)c(C)c2c1	75*	5	-2	3	4	43	53
CCCCCC(=O)N/N=C(\C)c1ccccn1	-17	0	-3	4	2	/	/
O=C(c1cccc(Br)c1)N1CCCc2ccccc21	-20	-4	-2	-4	-1	/	/
O=C(CSc1cccc[n+]1[O-])Nc1cc(Cl)ccc1[N+](=O)[O-]	-17	1	0	/	3	/	/
C[C@H]1CN([C@@H](C)CO)S(=O)(=O)c2ccc(Br)cc2O[C@@H]1CN(C)C(=O)Cc1cccnc1	-21	0	0	/	0	/	/
CCCCCC(=O)Nc1ccc(C(=O)CN2C(=O)NC3(CCCCCC3)C2=O)cc1	38	-3	-3	0	-3	/	/
COc1ccccc1CCC(=O)Nc1ccc2c(c1)c(=O)n(C)n2Cc1cccc(C(F)(F)F)c1	15	-1	-1	/	-8	/	/
Cc1csc2ncnc(NC3CCN(Cc4ccccc4)CC3)c12	81*	-5	-1	2	-3	95*	86*
Cc1cccc(NS(=O)(=O)c2ccc(-c3cnc(C4CC4)o3)cc2)c1C	83*	4	-2	2	5	77*	39
COc1ccc(-c2nc3cc(C)c(Br)c(C)n3c2CC(C)(C)C)cc1OC	-9	2	-2	/	2	/	/
CCCCOCCCNc1ncnc2c1[nH]c1ccccc12	87*	2	-3	0	-4	96*	82*
CNC(C)C(=O)NC(C(=O)NC(C)C(=O)NNc1ccccc1)C(C)C (stereo not given)	2	1	1	/	-3	/	/
CCOC(=O)c1sc(Nc2ccc(OCC)cc2)nc1C	-24	-3	2	0	8	/	/
CC(C)[C@@H](C)/C=C/[C@@H](C)[C@H]1CC[C@@H]2[C@]1(C)CCC1[C@]23C=C[C@]2(C[C@@H](O)CC[C@]12C)N(C(=O)Cc1ccccc1)O3 (stereo not given in full)	/	3	-1	/	2	/	/
COC(=O)C1=C(C)NC(C)=C(C(=O)OCCN2CCN(C(c3ccccc3)c3ccccc3)CC2)C1c1cccc([N+](=O)[O-])c1 (stereo not given)	/	/	/	/	6	/	/
Cc1ccc2nc(C(F)(F)F)c(C#N)c(N)c2c1	75*	1	1	6	6	59	26
Cc1cnc(NC(=O)C2CC(=O)N(c3ccc4c(c3)OCCO4)C2)s1 (stereo not given)	55	2	-1	/	3	75*	25
